# High-throughput results: PubChem BioAssay, Sanford-Burnham Center for Chemical Genomics
# APJ antagonist – antagonists of human apelin receptor APJ, primary screen, CHO-K1 cells, beta-arrestin complementation, luminescence; P35414; inhibition, % at 20 µM; AID 2521, 2010; 330,000 compounds, 0.32% hits;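 active means inhibition above about 40% at 20 µM, limit read from the data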;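 further: cells challenged with 10 nM apelin-13 agonist together with compound; plate controls were apelin-13 plus DMSO wells for no effect and DMSO wells lacking apelin-13 for full effect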
# Target sequence (P35414 whole entry, looked up): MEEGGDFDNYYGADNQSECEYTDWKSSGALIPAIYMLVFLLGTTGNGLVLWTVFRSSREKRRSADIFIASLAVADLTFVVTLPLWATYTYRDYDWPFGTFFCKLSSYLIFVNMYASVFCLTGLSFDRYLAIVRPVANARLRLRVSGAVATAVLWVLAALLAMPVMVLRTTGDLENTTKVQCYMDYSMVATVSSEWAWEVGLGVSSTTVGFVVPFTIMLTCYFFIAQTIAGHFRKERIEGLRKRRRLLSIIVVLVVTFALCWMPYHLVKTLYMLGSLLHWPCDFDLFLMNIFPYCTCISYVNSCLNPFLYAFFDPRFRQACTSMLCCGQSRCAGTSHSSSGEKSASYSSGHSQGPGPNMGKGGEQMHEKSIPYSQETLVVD
# CCR6 antagonist – CCR6 receptor antagonists, primary screen, cell-based, CHO-K1, luminescence, beta-arrestin, uHTS. inhibition, % at 20 µM. C-C chemokine receptor type 6 (Homo sapiens), P51684. AID 493098, 2011. CHO-K1 CCR6 PathHunter beta-arrestin, CCL20-stimulated. 340,000 compounds, 0.49% hits;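 active means compounds whose inhibition of the agonist-driven luminescence signal at 20 µM reaches about 50%, limit read from the data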;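 further: cells stimulated with CCL20 at 14 nM final; plate controls were DMSO with CCL20 for no effect and DMSO without agonist for full effect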
# APJ agonist – agonists of human apelin receptor APJ, primary screen, CHO-K1 cells, PathHunter beta-arrestin, luminescence. 330,000 compounds, 0.11% hits. activation, % at 20 µM. AID 2520, 2010. 0% DMSO wells, 100% apelin. P35414;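 active means activation more than six SD over the plate average, tested at 20 µM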;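 further: 0% = DMSO alone and 100% = apelin-13 at 10 nM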
#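 Incubation: overnight seeding, 90 min compound at 25 °C, 1 h detection; test system: PathHunter CHO-K1 APJ (AGTRL-1) beta-arrestin reporter cells; amount: 1000 cells/well; doses: one dose, 20 µM compound, 1% DMSO; measured by: beta-gal luminescence; measure: agonist-driven arrestin binding to APJ; benchmarks: negative DMSO alone, positive Apelin-13 at 10 nM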
# EBI2 block – EBI2 receptor antagonists, beta-arrestin recruitment, primary screen, cell-based, luminescence, 7a,25-OHC stimulation, uHTS; 7a,25-OHC stimulated; G-protein coupled receptor 183 (Homo sapiens), P32249; inhibition, % at 5 µM; 360,000 compounds, 0.81% hits; in the data active means inhibition above about 38%;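 further: enzyme fragment complementation signal reports receptor beta-arrestin coupling in cells; 0% = agonist plus DMSO wells and 100% = wells without agonist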
# CXCR6 inh – CXCR6 receptor inhibitors, primary screen, cell-based, beta-arrestin, luminescence, CHO-K1 PathHunter, 1536-well; 360,000 compounds, 0.36% hits; AID 602244, 2012; inhibition, % at 20 µM; in the data active means inhibition above about 34%, passing the limit was not always enough;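 further: antagonist mode with CXCL16 agonist at 10 nM final; 0% = 10 nM CXCL16 with DMSO and 100% = unstimulated wells without agonist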
# iPSC survival up – enhancers of single-cell hiPSC survival, primary screen, ATPlite luminescence; 100% = ROCK inhibitor wells, 0% = DMSO; survival enhancement, % at 20 µM; 360,000 compounds, 0.044% hits; AID 602274, 2012; in the data active means survival enhancement above about 18%;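 further: cells exposed to compounds for 16 hours before the ATP read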
# * = called active by the depositor; x = no result given. Sampled rows, rich in hits. Any-hit rate of the full collection: about 1.5%.
SMILES,APJ antagonist,CCR6 antagonist,APJ agonist,EBI2 block,CXCR6 inh,iPSC survival up
Cc1cccc(Cc2c(C)nc3c(C(=O)NCc4ccco4)cnn3c2C)c1,6,22,-4,9,1,19*
CSc1ccc(C(=S)N2CCN(C)CC2)cc1,13,-8,2,-3,3,1
Nc1c(N(CCC2=CCCCC2)C(=O)c2ccco2)c(=O)[nH]c(=O)n1Cc1ccccc1,7,5,9,6,1,1
COc1cccc(-c2sc3ccc(OC)cc3c2-c2ccc(OCCN3CCCC3)cc2)c1,x,48,x,-7,-10,-1
COc1ccc(NC(=O)c2cc(S(=O)(=O)N3CCc4ccccc43)cn2C)c(OC)c1,6,9,2,66*,-4,1
COc1ccc(N2C(=O)CC(Sc3ncn[nH]3)C2=O)c(OC)c1 (stereo not drawn),9,79*,4,-2,-4,0
COc1ccc(CC(=O)N2CCN(S(=O)(=O)c3ccc(Cl)s3)CC2)cc1,15,2,-1,27,2,1
O=C1C=C(c2c(O)ccc3ccccc23)c2ccccc2C1=O,x,47,x,-30,46*,-3
CC1(c2ccccc2)NC(=O)N(CC(=O)N(CC(=O)Nc2ccccc2C(F)(F)F)Cc2ccco2)C1=O (stereo not drawn),29,-5,-3,2,-21,0
CCN1C(=O)/C(=C/C=C2\N(CC)c3cc(S(=O)(=O)N(C)C)ccc3N2c2ccccc2)SC1=S,27,67*,-5,34,52*,1
CCn1nccc1NC(=O)c1ccc2sc([C@@H]3O[C@H](CO)[C@H](O)[C@H](O)[C@H]3O)nc2c1,x,x,x,1,-2,-1
CS(=O)(=O)c1ccc(S(=O)CC(=O)OCc2ccccc2)c([N+](=O)[O-])c1 (stereo not drawn),x,x,x,41*,52*,-5
CC(C)(C)c1ccc(S(=O)(=O)NC(=O)C2(C)CCN2C(=O)C2(c3ccc(Cl)cc3)CC2)cc1 (stereo not drawn),x,x,x,-2,-3,2
COCCCNC(=O)C[C@H]1C[C@H](C(=O)N2CCCCC2)[C@@]2(C)c3[nH]c4cc(-c5ccco5)ccc4c3CCN2C1=O,x,-3,x,-2,-2,2
O=C(/C=C/c1cccs1)c1ccc(NC(=O)c2cccc(Br)c2)cc1,-16,14,-2,58*,11,-5
O=[N+]([O-])c1cccc(/C=N/Nc2nc(C(Cl)(Cl)Cl)nc3ccccc23)c1,-41,-4,15*,-2,-5,0
Cn1c(NCC(O)CO)nc2c1c(=O)n(Cc1ccc(Cl)c(Cl)c1)c(=O)n2C (stereo not drawn),3,-3,1,3,2,-1
Cc1cc(C)c2c(=N)c3ccccc3n(CCCCCCCCn3c4ccccc4c(=N)c4c(C)cc(C)nc43)c2n1,x,107*,x,14,40*,-2
O=S(=O)(O)c1cc(O)c(N=Nc2ccc(O)cc2O)c2ccccc12,x,62*,x,3,39*,1
O=[N+]([O-])c1cc([N+](=O)[O-])c2cc3ccccc3nc2c1,16,45,-2,70*,41*,0
Cc1cc(SCC(=O)N/N=C/c2ccc(O)c(O)c2O)c(C)cc1Br,-30,13,5,-5,-8,0
COc1cc(S(=O)(=O)Nc2ccc3c(c2)C(=O)N(C)C3=O)ccc1NC(C)=O,1,-1,-5,-12,3,2
Cc1cc(C)cc(N2C(=O)C=CC2=O)c1,x,x,x,6,95*,-1
O=C(CCn1cnc2ccccc2c1=O)Nc1nc(-c2ccc(Br)cc2)cs1,6,0,23*,-49,0,-1
CCOc1ncccc1C(=O)OCC(=O)NC(=O)c1ccccc1,2,0,-2,-8,-8,-1
SMILES,APJ antagonist,CCR6 antagonist,APJ agonist,EBI2 block,CXCR6 inh,iPSC survival up
O=C1/C(=C\c2cccc([N+](=O)[O-])c2O)SC(=S)N1Cc1ccccc1,x,64*,x,8,46*,2
Cc1cc(NCc2ccccn2)n2nc(C)c(-c3ccc(Cl)cc3)c2n1,-8,51*,1,-3,21,4
COc1cccc(CN(C)C(=O)CNC(=O)c2ccc(-c3ccccc3)cc2)c1OC,22,6,1,6,-10,0
CCOC(=O)/C(C#N)=C\c1cccnc1,-7,-4,-3,-4,-3,1
CC1CN(C(=O)Cn2cc(S(=O)(=O)CC(=O)N3CCOCC3)c3ccccc32)CC(C)O1 (stereo not drawn),8,-4,-1,-3,4,0
CC(C)c1ccc(N2C(=O)CC(Sc3ncn[nH]3)C2=O)cc1 (stereo not drawn),13,0,4,-17,-3,3
CCN1C(=O)/C(=C/C=C2/Sc3ccc4ccccc4c3N2CCO)SC1=S,27,51*,-3,12,9,0
COc1ccc(-n2nnnc2SCC(=O)Nc2cccc(O)c2)cc1,4,-10,-3,2,-6,3
N#Cc1cc(-c2ccccc2)nnc1Oc1ccccc1,11,-1,1,-5,-1,10
CSc1ccc(C2=C/C(=C3/SC(=S)NC3=O)c3ccccc3O2)cc1,x,76*,x,-2,45*,-1
O=C1CC(=O)N(CCNc2ncc(C(F)(F)F)cc2Cl)C(=O)N1,1,6,3,7,6,-1
CCC(CC)c1nnc(NC(=O)c2cc([N+](=O)[O-])ccc2N2CCCCC2)s1,18,71*,-1,11,16,1
COc1ccc(-c2sc3ccc(OC)cc3c2-c2ccc(OCCN3CCOCC3)cc2)cc1,x,28,x,52*,-4,4
Cc1ccccc1Oc1cc(-n2ncc(Cl)c(Cl)c2=O)ncn1,x,65*,x,68*,46*,-2
Cc1nc([N+](=O)[O-])c(Br)n1CC(=O)c1ccc2ccccc2c1,3,25,-2,55*,18,-4
COc1ccccc1NS(=O)(=O)c1ccc(C)c(C(=O)NCC(c2cccs2)N2CCOCC2)c1 (stereo not drawn),x,4,x,1,-2,0
CCN(CC)CCN1C(=O)/C(=C\c2ccc(Cl)c([N+](=O)[O-])c2)SC1=Nc1ccc(OC)cc1,21,25,-1,73*,1,16
C[C@H](CO)N1C[C@H](C)[C@@H](CN(C)C(=O)Nc2ccc(C(F)(F)F)cc2)Oc2c(NC(=O)Nc3ccc(C(F)(F)F)cc3)cccc2C1=O,-6,-11,0,43*,-19,2
O=S(=O)(N1CCCCC1)N1CCN(CC(O)COc2ccc3cc(Br)ccc3c2)CC1 (stereo not drawn),-19,0,4,90*,-13,-1
O=C(Cn1c(N2CCN(c3ccccc3)CC2)nc2ccccc21)c1ccccc1,23,50*,-1,10,26,1
O=C1/C(=C\c2ccc(O)cc2)SC(=S)N1Cc1ccccc1,20,51*,-8,17,17,1
COc1ccc(C(=O)Nc2ccc(Cl)cc2F)cc1S(=O)(=O)N1CCCC1,1,9,-3,-5,0,0
O=C(CSc1nnc(-c2ccccc2)c(-c2ccccc2)n1)Nc1ncc(Cl)cc1Cl,11,8,2,7,-2,1
